From ChEMBL document CHEMBL5108089, “Structure-based discovery of potent inhibitors of Axl: design, synthesis, and biological evaluation” (RSC Med Chem, 2022)

Legend:
[1] = molecular target: T1, Tyrosine-protein kinase receptor UFO (Homo sapiens, UniProt P30530); assay: Inhibition of human Axl using KKSRGDYMTMQIG as substrate incubated for 40 mins in the presence of [gamma33P]ATP by scintillation counting analysis
T1 sequence (P30530 whole entry): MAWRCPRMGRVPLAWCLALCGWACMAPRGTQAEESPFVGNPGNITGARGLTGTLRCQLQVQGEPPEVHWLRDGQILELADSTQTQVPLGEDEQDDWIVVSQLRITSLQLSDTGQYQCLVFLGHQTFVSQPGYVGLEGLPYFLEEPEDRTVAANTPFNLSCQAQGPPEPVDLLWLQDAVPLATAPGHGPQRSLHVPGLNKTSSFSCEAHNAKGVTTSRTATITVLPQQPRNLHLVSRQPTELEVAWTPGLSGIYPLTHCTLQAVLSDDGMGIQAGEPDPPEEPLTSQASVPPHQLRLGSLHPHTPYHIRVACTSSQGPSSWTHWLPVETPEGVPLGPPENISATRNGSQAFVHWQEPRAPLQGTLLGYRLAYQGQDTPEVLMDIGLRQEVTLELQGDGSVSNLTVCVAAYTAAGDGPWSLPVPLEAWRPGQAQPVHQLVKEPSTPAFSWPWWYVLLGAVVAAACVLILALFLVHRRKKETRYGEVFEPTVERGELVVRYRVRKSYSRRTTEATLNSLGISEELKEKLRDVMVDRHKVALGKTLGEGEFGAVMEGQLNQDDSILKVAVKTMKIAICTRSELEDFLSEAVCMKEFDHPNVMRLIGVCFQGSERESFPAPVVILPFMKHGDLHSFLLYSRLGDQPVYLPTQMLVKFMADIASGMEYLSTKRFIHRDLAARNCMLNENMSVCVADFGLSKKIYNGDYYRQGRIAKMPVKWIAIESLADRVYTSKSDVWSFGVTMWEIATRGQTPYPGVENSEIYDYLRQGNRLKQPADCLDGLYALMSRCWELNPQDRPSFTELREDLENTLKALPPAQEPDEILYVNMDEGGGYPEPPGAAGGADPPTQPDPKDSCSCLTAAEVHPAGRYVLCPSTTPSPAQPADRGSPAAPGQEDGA

Aurora kinase B = Aurora kinase B (Homo sapiens, UniProt Q96GD4); assay: Inhibition of human Aurora B using AKRRRLSSLRA as substrate incubated for 40 mins in the presence of [gamma33P]ATP by scintillation counting analysis
Chain of Aurora kinase B (Q96GD4 whole entry): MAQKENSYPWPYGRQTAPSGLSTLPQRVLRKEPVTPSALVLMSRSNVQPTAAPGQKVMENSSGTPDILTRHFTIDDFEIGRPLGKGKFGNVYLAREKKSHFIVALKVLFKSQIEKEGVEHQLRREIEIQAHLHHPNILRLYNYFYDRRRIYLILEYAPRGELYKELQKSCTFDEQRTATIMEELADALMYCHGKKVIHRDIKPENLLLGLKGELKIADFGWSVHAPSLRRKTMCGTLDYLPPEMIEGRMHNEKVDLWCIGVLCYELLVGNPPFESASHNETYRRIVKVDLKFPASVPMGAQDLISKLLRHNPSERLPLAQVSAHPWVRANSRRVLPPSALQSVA
Outline: (§1)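 Human kinase, radiometric: incubated in 8 mM MOPS pH 7.0, 0.2 mM EDTA, 10 mM magnesium acetate with [γ-33P]-ATP; started by Mg/ATP mix, 40 min at room temperature, stopped with phosphoric acid to 0.5%. Spotted on P30 filtermat, washed 4×4 min in 0.425% phosphoric acid and once in methanol, dried, scintillation counted.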

[2] = molecular target: ALK tyrosine kinase receptor (Homo sapiens, UniProt Q9UM73); assay: Inhibition of human ALK using KKKSPGEYVNIEFG as substrate incubated for 40 mins in the presence of [gamma33P]ATP by scintillation counting analysis; outline: as §1
Chain of ALK tyrosine kinase receptor (Q9UM73 whole entry): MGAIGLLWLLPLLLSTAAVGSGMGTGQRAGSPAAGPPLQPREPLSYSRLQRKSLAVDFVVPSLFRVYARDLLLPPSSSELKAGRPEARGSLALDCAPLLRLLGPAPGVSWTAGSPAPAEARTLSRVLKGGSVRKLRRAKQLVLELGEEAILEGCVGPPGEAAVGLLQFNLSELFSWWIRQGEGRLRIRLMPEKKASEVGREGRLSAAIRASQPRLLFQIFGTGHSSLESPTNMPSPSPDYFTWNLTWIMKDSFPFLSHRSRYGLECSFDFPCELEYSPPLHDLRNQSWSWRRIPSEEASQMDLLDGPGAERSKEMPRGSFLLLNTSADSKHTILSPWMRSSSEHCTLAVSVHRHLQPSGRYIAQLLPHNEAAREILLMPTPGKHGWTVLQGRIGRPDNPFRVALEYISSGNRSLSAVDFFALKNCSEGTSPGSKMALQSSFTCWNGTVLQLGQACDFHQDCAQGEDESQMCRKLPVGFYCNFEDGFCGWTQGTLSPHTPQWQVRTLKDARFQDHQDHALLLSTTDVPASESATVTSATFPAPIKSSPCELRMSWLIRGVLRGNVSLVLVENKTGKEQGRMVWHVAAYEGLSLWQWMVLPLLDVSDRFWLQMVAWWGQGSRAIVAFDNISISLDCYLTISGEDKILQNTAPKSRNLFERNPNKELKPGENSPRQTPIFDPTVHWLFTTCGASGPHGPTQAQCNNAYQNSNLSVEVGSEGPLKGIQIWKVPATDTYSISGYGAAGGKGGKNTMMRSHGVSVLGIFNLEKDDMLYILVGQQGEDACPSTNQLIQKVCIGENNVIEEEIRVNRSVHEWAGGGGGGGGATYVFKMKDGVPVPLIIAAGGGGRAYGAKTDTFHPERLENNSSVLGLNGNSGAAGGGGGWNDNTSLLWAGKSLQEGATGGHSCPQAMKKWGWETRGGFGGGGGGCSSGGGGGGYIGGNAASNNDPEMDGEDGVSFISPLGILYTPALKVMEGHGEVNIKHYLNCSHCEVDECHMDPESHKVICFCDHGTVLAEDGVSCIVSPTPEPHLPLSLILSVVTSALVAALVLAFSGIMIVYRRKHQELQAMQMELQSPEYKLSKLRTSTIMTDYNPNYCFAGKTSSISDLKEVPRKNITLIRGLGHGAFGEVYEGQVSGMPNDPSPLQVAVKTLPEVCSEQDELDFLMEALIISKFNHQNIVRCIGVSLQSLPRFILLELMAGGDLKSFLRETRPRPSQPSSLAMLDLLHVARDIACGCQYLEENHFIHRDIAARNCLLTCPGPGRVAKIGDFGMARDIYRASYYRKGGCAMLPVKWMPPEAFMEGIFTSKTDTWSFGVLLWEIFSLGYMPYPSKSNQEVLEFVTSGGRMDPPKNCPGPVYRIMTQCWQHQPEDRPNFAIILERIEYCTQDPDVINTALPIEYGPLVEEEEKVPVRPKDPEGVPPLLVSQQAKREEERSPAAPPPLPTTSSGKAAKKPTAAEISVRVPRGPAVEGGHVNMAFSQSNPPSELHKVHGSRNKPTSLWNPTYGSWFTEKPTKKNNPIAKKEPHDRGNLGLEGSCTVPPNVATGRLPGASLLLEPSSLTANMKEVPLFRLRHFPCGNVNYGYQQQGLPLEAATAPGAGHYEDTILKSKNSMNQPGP

[3] = molecular target: Tyrosine-protein kinase JAK2 (Homo sapiens, UniProt O60674); assay: Inhibition of human JAK2 using KTFCGTPEYLAPEVRREPRILSEEEQEMFRDFDYIADWC as substrate incubated for 40 mins in the presence of [gamma33P]ATP by scintillation counting analysis; outline: as §1
Chain of Tyrosine-protein kinase JAK2 (O60674 whole entry): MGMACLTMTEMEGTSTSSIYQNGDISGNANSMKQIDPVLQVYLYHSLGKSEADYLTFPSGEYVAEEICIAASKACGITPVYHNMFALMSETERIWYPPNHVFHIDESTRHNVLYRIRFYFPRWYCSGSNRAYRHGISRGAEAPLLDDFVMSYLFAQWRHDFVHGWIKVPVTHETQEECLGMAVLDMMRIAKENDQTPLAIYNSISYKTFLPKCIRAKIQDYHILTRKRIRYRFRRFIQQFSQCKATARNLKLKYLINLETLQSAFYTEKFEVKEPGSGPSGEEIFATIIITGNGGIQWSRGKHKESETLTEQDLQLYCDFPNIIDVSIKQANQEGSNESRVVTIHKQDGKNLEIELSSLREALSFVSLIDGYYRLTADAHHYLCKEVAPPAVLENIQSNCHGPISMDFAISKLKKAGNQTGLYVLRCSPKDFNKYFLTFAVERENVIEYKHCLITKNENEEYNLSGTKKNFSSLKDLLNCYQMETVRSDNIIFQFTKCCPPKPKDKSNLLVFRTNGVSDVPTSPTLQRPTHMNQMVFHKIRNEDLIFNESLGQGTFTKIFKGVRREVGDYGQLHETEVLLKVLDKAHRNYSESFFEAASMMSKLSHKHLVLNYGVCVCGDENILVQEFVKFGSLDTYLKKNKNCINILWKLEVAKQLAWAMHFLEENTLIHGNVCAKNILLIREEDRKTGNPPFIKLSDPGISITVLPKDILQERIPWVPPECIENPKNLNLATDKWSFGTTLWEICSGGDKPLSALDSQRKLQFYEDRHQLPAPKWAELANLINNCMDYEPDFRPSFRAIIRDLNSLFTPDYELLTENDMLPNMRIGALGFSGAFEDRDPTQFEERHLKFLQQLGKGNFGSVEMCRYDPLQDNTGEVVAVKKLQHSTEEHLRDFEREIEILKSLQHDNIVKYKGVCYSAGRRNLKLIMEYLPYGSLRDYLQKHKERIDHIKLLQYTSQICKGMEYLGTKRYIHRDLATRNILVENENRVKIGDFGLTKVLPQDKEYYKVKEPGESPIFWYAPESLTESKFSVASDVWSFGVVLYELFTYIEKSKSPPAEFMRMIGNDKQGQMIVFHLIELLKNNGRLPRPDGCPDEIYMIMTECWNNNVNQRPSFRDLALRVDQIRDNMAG

[4] = Intrinsic clearance in human; format: ADME
[5] = Metabolic stability in rat liver microsomes assessed as half-life preincubated for 10 mins followed by NADPH addition and measured upto 60 mins by LC-MS/MS analysis; format: ADME, Microsome; settings: time < 70 min
[6] = Intrinsic clearance in rat; format: ADME
[7] = Metabolic stability in human liver microsomes assessed as intrinsic clearance preincubated for 10 mins followed by NADPH addition and measured upto 60 mins by LC-MS/MS analysis; format: ADME, Microsome; settings: time < 70 min, read-out: CLH
[8] = Metabolic stability in rat liver microsomes assessed as intrinsic clearance preincubated for 10 mins followed by NADPH addition and measured upto 60 mins by LC-MS/MS analysis; format: ADME, Microsome; settings: time < 70 min, read-out: CLH
[9] = Metabolic stability in human liver microsomes assessed as half-life preincubated for 10 mins followed by NADPH addition and measured upto 60 mins by LC-MS/MS analysis; format: ADME, Microsome; settings: time < 70 min
[10] = AUC (0 to last) in Sprague-Dawley rat at 1 mg/kg, iv measured upto 24 hrs by LC-MS/MS analysis; format: ADME, organism-based; parameters: dose 1 mg/kg, time < 24 hrs, route iv; settings: in vivo
[11] = Half-life in Sprague-Dawley rat at 5 mg/kg, po measured upto 24 hrs by LC-MS/MS analysis; format: ADME, organism-based; settings: in vivo
[12] = Clearance in Sprague-Dawley rat at 1 mg/kg, iv measured upto 24 hrs by LC-MS/MS analysis; format: ADME, organism-based; settings: in vivo
[13] = AUC (0 to last) in Sprague-Dawley rat at 5 mg/kg, po measured upto 24 hrs by LC-MS/MS analysis; format: ADME, organism-based; parameters: dose 5 mg/kg, time < 24 hrs, route po; settings: in vivo
[14] = Cmax in Sprague-Dawley rat at 5 mg/kg, po measured upto 24 hrs by LC-MS/MS analysis; format: ADME, organism-based; parameters: dose 5 mg/kg, time < 24 hrs, route po; settings: in vivo
[15] = Oral bioavailability in Sprague-Dawley rat at 5 mg/kg measured upto 24 hrs by LC-MS/MS analysis; format: ADME, organism-based; settings: in vivo
[16] = Half-life in Sprague-Dawley rat at 1 mg/kg, iv measured upto 24 hrs by LC-MS/MS analysis; format: ADME, organism-based; settings: in vivo
[17] = Cmax in Sprague-Dawley rat at 1 mg/kg, iv measured upto 24 hrs by LC-MS/MS analysis; format: ADME, organism-based; parameters: time < 24 hrs, dose 1 mg/kg, route iv; settings: in vivo

Row | Compound | IC50 [1] [nM] | IC50 (Aurora kinase B) [nM] | IC50 [2] [nM] | IC50 [3] [nM] | CLint scaled [4] [mL/min/kg] | half-life [5] [min] | CLint scaled [6] [mL/min/kg] | CLint scaled [7] [mL/min/kg] | CLint scaled [8] [mL/min/kg] | half-life [9] [min] | AUClast [10] [ng·h/mL] | half-life [11] [min] | clearance [12] [mL/min/kg] | AUClast [13] [ng·h/mL] | Cmax [14] [ng/mL] | bioavailability [15] [%] | half-life [16] [min] | Cmax [17] [ng/mL]
1 | Cc1nc(-c2ccccc2Nc2nc(Nc3ccc(CN4CCN(C)CC4)cc3)ncc2Cl)n[nH]1 | 11 | 4 | 500 | 130 |  |  |  |  |  |  |  |  |  |  |  |  |  | 
2 | CC(=O)N1CCN(c2ccc(Nc3ncc(Cl)c(Nc4ccccc4-c4ncn(C(C)C)n4)n3)cc2)CC1 |  |  |  |  | 7.2 | 153 | 12.5 | 11.2 | 16.2 | 156 | 497 | 79.2 | 32.5 | 661 | 169 | 26.6 | 89.4 | 337
3 | CN1CCC(N(C)c2ccc(Nc3ncc(Cl)c(Nc4ccccc4-c4ncn(C)n4)n3)cc2)CC1 |  |  |  |  | 11 | 15.4 | 41.2 | 23.4 | 162 | 74.2 |  |  |  |  |  |  |  | 

The remaining lines, values ahead:

Row | IC50 [1] [nM] | IC50 (Aurora kinase B) [nM] | IC50 [2] [nM] | IC50 [3] [nM] | CLint scaled [4] [mL/min/kg] | half-life [5] [min] | CLint scaled [6] [mL/min/kg] | CLint scaled [7] [mL/min/kg] | CLint scaled [8] [mL/min/kg] | half-life [9] [min] | AUClast [10] [ng·h/mL] | half-life [11] [min] | clearance [12] [mL/min/kg] | AUClast [13] [ng·h/mL] | Cmax [14] [ng/mL] | bioavailability [15] [%] | half-life [16] [min] | Cmax [17] [ng/mL] | Compound
4 |  |  |  |  | 14.5 | 6.4 | 48.3 | 48 | 389 | 36.2 |  |  |  |  |  |  |  |  | CN1CCC(Oc2ccc(Nc3ncc(Cl)c(Nc4ccccc4-c4nnn(C)n4)n3)cc2)CC1
5 |  |  |  |  | 19.6 | 7.3 | 47.5 | 393 | 339 | 4.4 |  |  |  |  |  |  |  |  | CN1CC2CN(C(=O)c3ccc(Nc4ncc(Cl)c(Nc5ccccc5S(=O)(=O)N(C)C)n4)cc3)CC2C1 (stereo not drawn)
6 | 14 |  |  |  | 20.1 | 2.4 | 52.4 | 720 | 1040 | 2.4 |  |  |  |  |  |  |  |  | CN1CCc2ccc(Nc3ncc(Cl)c(Nc4ccccc4S(=O)(=O)N(C)C)n3)cc2C1
7 |  |  |  |  | 20.1 | 4.3 | 50.4 | 646 | 582 | 2.7 | 187 | 176 | 82.8 | 158 | 46.8 | 21.5 | 106 | 89.8 | CN1CCN(Cc2ccc(Nc3ncc(Cl)c(Nc4ccccc4S(=O)(=O)N(C)C)n3)cc2)CC1 [DUBERMATINIB]
8 |  |  |  |  | 20.3 | 2.3 | 52.5 | 953 | 1090 | 1.82 |  |  |  |  |  |  |  |  | CC(=O)N1CCc2ccc(Nc3ncc(Cl)c(Nc4ccccc4S(=O)(=O)N(C)C)n3)cc2C1
